# Assay results taken from the RNAGym collection of RNA variant scans (doi:10.1126/science.aae0568).
# This sample holds only a part of the variants without activity.
# B1: tRNA (parent)
# chain: GUUCCGUUGGCGUAAUGGUAACGCGUCUCCCUCCUAAGGAGAAGACUGCGGGUUCGAGUCCCGUACGGAACG
# Variants of: B1
# Assay: yeast fitness relative to wild type (ratio to wild type); higher = fitter; tRNA-Arg(CCU), competitive growth, 37 C, YPD
# Method in brief: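 The tRNA-Arg(CCU) gene variants were made by chemical synthesis with a 3% per-site mutation rate at 69 sites and inserted at the native genomic locus of Saccharomyces cerevisiae. After pooling, the strains were competed in YPD at 37°C for 24 hours in six parallel replicates. Gene amplicons from the start population and each end population were read by 100-nucleotide paired-end sequencing, and Darwinian fitness relative to wild type was taken from genotype frequency changes. Genotypes needed ≥ 100 starting reads, and estimates < 0.5 were set to 0.5.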
row,Variant,yeast fitness
1,G12A A20G A45U C49G A57U,≤ 0.5
2,G12A G25C C60U A69C,≤ 0.5
3,G12A G44C A65G,0.649
4,G12A A14G C30G A70U,0.616
5,C11U U35C G44A,0.727
6,C11U U53C A57C,≤ 0.5
7,G12A C33A U54G A70C,0.541
8,G12A A40C G58C U59C G63A,≤ 0.5
9,G12A G18A U19C C55U A57C G58C,0.638
10,G12A C24A A36C C61U G67U,0.615
11,G12A A40C A65C,0.655
12,G12A U32C A40G,≤ 0.5
13,G12A C31A G38C A65G,≤ 0.5
14,G12A A37U,0.653
15,G12A U16C C27A U54A,≤ 0.5
16,G12A C27U A37C A45G,≤ 0.5
17,G12C A14G G25A G41C C61U G67A,0.573
18,G12A G23C,0.733
19,C11U U59A A69C,0.537
20,G12A U13C C33U C34U A42C G50A,≤ 0.5
21,G12C A14C C60G,0.618
22,G12A C22G C24A G38A,≤ 0.5
23,G12A U28C,1.06
24,G12A U28G,0.607

row,Variant,yeast fitness
1,G12A C34U A37U G41A G50C,0.561
2,G12A G38A U54C,≤ 0.5
3,G12A A15C C62U C66G,≤ 0.5
4,C11U U19C U59C C61A,≤ 0.5
5,G12A A15G A70U,0.682
6,G12A C33A,0.644
7,G12A A36U,0.612
8,C11U U54C A57G,0.553
9,G12A A65G,0.98
10,G12A A65U,0.861
11,G12A U19A C31G C34U A57G,≤ 0.5
12,G12A G67U,0.797
13,G12A G67C,0.848
14,G12A C55A A65C,≤ 0.5
15,G12A U13C C49G U59A,≤ 0.5
16,G12A C24G A40C A43C C46U C49U G68C A69U,≤ 0.5
17,C11U U16C U19C C62U A70G,0.524
18,G12C A15U G25A,0.696
19,G12A G51A,0.883
20,G12A G51C,0.662
21,G12A U13G,0.869
22,G12A G17C,0.661
23,G12A C27U A36C A42U C46U,≤ 0.5
24,G12A A20G,0.923

row,Variant,yeast fitness
1,G12A A20C,0.875
2,G12A U19G U35C A40U C61A,≤ 0.5
3,G12A A40C C66U,0.532
4,G12A A15U C24G G63C,≤ 0.5
5,G12A C30A C31G U54G,≤ 0.5
6,G12A C34G,0.644
7,G12A A14U A21U U32G A37G A45G C55A,≤ 0.5
8,G12A A43U A45C G50C C60U,≤ 0.5
9,G12C A15C U19A C34U C49A A65U,≤ 0.5
10,G12A C24A U26G A43C C62G G63A C66G A69G,≤ 0.5
11,G12A A14C C31G A65C,≤ 0.5
12,G12A G25A G52A,0.583
13,G12A C29U U35A G44C C61A,≤ 0.5
14,G12A U13A G41C A45C C66U,≤ 0.5
15,G12A A14C U16C C31U C49G C60A,≤ 0.5
16,G12A A40G C46A,0.752
17,G12A U35C G48C,≤ 0.5
18,G12A C22G,1
19,G12A A21G G39A A45G G50A A69U,≤ 0.5
20,G12A C27G A43U,0.53
21,G12A C24G A40C A43C C46U C62A,≤ 0.5
22,G12A A20U A42C,0.692
23,G12A A21G C34U G67U,≤ 0.5
24,G12A A20C C24G U54A C60G C66U,≤ 0.5

row,Variant,yeast fitness
1,G12A U28A U54C,≤ 0.5
2,G12A A15U G17A,≤ 0.5
3,C11U U16C G25A,0.9
4,G12A U28G U35C,≤ 0.5
5,C11U U35C A36U C46U G51A,≤ 0.5
6,G12A U35A G58A G68A,0.561
7,C11U U19C A20U A42C A65C A69U,≤ 0.5
8,C11U U32C C33U C62U A65G,≤ 0.5
9,G12A C24A A36U,0.666
10,C11U U26A A43U A65C A70G,≤ 0.5
11,G12A C29A A45U,0.531
12,G12A C29G A65U,0.58
13,G12A C24A C34A C49A G63U G67A,≤ 0.5
14,G12A C60A G67A,0.68
15,G12A C55U G63C,≤ 0.5
16,C11U U26C U47A G50A,≤ 0.5
17,G12A C33A G51C,≤ 0.5
18,G12A C22A C24A A65U,≤ 0.5
19,G12A U13A A42C A70U,≤ 0.5
20,G12A C49U C62A,0.625
21,G12A A70G,1.02
22,G12A A70U,0.99
23,G12C A20C A43U,0.632
24,G12C A20C A43C,≤ 0.5

row,Variant,yeast fitness
1,G12A U32A A40U G41C C46A G52A,≤ 0.5
2,G12A A20U G23C U32C A69G,≤ 0.5
3,C11U U28C G44C U64C,≤ 0.5
4,G12A G25A C27U,0.596
5,G12A A15C G58C,≤ 0.5
6,C11U U19A G63C,0.53
7,C11U U53C,0.652
8,G12A A21G C46G G51A A69U,≤ 0.5
9,G12C A15U C24A U54A C62U A65G G68A,≤ 0.5
10,C11U U19G A20U,0.764
11,G12A A45G C62U,0.531
12,G12A A21G A40U,0.564
13,G12A C29U G56C,≤ 0.5
14,G12A C24G C62G,≤ 0.5
15,G12A A21G C46G G51A G67C,≤ 0.5
16,G12A C33U A36C,0.563
17,G12A A21G G44A C46U A69C,0.507
18,G12A A15C C46G G58C C61A,≤ 0.5
19,G12A A15C C62G A65C,≤ 0.5
20,C11U U19A A37C A40C G63A,≤ 0.5
21,G12A A15G C22U C31A U35G C61U A65C A69G,≤ 0.5
22,C11U U19A G41A C60G A65G,≤ 0.5
23,G12A C24U G41A,0.544
24,G12C A14G G25A G41C U54G A65G G68U A70C,0.545

row,Variant,yeast fitness
1,G12A A43U A45C U54C G67C,0.525
2,G12A A57C,0.618
3,G12A G38A G48A,≤ 0.5
4,G12A C31U C61U A70G,0.541
5,G12A C24G U35A A36G A40C G67A,≤ 0.5
6,G12A U19G,0.893
7,G12A U19C A21U A45U G50A G68C A69U,≤ 0.5
8,C11U U32G C62A,0.618
9,G12A U16A G39C U54C C55U,≤ 0.5
10,G12A C33U A36C G51C A57U,≤ 0.5
11,G12A C24U C49G G56C G58A,≤ 0.5
12,G12A C61G C62A A70G,≤ 0.5
13,G12A U35C,0.83
14,C11U U54C G56A,≤ 0.5
15,G12A G48A,0.819
16,G12A C27G U32G C60A,≤ 0.5
17,G12A U16A U64G,≤ 0.5
18,G12A C49U C66A,≤ 0.5
19,G12A C34A G52C C60A,≤ 0.5
20,G12A A43U A45C,≤ 0.5
21,G12A U13A A14G A21G C33U,≤ 0.5
22,G12A G52C,0.668
23,G12A G44C C46G,0.61
24,G12A C24A A36U A37G C61U G67U,≤ 0.5

row,Variant,yeast fitness
1,C11U U26A A36U,≤ 0.5
2,G12A C22G C29U,0.551
3,C11U U28C C29G A57G,≤ 0.5
4,G12A C33U A36C C55G,≤ 0.5
5,G12A C30G U59A,≤ 0.5
6,C11U U19A,0.992
7,C11U U19C G67C,0.566
8,G12A C22G C27A,0.663
9,G12A A15U C33A A36U C62U,≤ 0.5
10,G12A U54A,0.679
11,G12A U54C,0.797
12,G12A G51A C61A,≤ 0.5
13,G12A C27U U32A,0.702
14,G12A U47A G63A A69U,0.554
15,G12A A20C C29A,≤ 0.5
16,C11U U26C U47A G50A A70C,≤ 0.5
17,G12A U16A,0.974
18,G12A C49A U54A,≤ 0.5
19,G12A A15G G48C A57U,≤ 0.5
20,C11U U26A C34G G68C,≤ 0.5
21,C11U U19A U32A A37U,≤ 0.5
22,G12A A20G A21U A40G,≤ 0.5
23,G12A C55G,0.639
